# In paper PMC10213863 (Cell Reports Medicine, 2023):
# Tests used:
# TLR9 = molecular target: T1, TLR9 (Homo sapiens, UniProt Q9NR96); experiment: Human PBMC assay, ODN2216-induced IFN-α; assay type: cell-based
# T1 sequence (Q9NR96 26-1032): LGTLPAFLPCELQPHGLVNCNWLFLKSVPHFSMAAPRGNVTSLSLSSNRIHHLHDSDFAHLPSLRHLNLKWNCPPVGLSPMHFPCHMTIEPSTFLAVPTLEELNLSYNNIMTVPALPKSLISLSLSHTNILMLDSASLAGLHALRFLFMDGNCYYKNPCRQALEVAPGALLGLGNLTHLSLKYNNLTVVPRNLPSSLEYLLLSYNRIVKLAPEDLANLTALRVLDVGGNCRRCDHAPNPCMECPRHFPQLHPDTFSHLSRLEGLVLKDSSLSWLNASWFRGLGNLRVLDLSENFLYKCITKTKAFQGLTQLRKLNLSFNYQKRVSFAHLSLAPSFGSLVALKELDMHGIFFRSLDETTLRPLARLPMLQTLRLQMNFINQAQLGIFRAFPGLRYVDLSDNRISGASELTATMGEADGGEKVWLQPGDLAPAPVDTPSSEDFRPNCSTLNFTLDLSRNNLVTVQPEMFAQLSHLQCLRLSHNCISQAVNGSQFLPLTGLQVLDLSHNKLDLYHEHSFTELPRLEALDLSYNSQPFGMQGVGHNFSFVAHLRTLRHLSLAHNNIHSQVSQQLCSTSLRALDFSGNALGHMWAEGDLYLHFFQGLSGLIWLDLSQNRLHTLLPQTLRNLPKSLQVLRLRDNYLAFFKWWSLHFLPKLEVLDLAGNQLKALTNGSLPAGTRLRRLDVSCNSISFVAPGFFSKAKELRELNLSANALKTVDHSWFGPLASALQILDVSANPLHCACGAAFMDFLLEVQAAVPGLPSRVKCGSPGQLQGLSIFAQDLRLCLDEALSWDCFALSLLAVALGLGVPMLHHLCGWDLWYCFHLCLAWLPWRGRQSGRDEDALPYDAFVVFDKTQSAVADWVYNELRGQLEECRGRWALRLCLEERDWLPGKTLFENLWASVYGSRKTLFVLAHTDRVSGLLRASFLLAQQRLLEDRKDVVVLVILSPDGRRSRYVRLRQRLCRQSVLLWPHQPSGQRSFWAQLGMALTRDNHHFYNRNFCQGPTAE
# In short: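 Human PBMCs were pre-incubated 30 min with test compound, then stimulated with the respective TLR or IL-1R agonist at doses from earlier work. Cytokines in supernatants were quantified by immunoassay. Viability across the dose range was checked by CellTiter-Glo.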
# [1] = test system: immune-complex stimulated ISG panel in PBMCs; experiment: Five-gene ISG panel in PBMCs stimulated with SLE immune complexes; assay type: cell-based, human; conditions: MHV370 0.1 μM
# In short: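 PBMCs were pre-treated 30 min with test compound, HCQ or 0.1% DMSO, then stimulated 20 h with SLE serum pre-complexed with U-937 necrotic extract. RNA was extracted and ISGs quantified by qRT-PCR with the 2−ΔΔCt method against 18S rRNA, using biological replicates. Global ISG induction was derived by normalizing each ISG's relative induction to 100%.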
# [2] = test system: tumor necrosis factor (TNF) receptor; experiment: Ramos Blue reporter B cell line, TNF stimulation; assay type: cell-based, human; conditions: Ramos cells; up to 10 μM; n = 4, data not shown
# In short: (§1)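 Ramos Blue B reporter cells were pre-treated 30 min at 37°C, 5% CO2 with increasing concentrations of test compound or 0.25% v/v DMSO. They were then stimulated with the respective agonist, and reporter activity was read.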
# [3] = MHV370 blood exposure during food dosing of NZB/W F1 mice; assay type: in vivo, mouse
# In short: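 NZB/W F1 mice were fed diet containing test compound at 0.01% or 0.1%, with fresh food every two weeks. Daily food intake per mouse was calculated per cage. Whole-blood drug concentrations were measured by LC-MS/MS.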
# TLR2/6 = TLR2/6 (Homo sapiens, UniProt O60603+Q9Y2C9); experiment: Ramos Blue reporter B cell line, FSL-1 stimulation; assay type: cell-based; conditions: Ramos cells; up to 10 μM; n = 4, data not shown
# Sequence of TLR2/6 (O60603 21-784): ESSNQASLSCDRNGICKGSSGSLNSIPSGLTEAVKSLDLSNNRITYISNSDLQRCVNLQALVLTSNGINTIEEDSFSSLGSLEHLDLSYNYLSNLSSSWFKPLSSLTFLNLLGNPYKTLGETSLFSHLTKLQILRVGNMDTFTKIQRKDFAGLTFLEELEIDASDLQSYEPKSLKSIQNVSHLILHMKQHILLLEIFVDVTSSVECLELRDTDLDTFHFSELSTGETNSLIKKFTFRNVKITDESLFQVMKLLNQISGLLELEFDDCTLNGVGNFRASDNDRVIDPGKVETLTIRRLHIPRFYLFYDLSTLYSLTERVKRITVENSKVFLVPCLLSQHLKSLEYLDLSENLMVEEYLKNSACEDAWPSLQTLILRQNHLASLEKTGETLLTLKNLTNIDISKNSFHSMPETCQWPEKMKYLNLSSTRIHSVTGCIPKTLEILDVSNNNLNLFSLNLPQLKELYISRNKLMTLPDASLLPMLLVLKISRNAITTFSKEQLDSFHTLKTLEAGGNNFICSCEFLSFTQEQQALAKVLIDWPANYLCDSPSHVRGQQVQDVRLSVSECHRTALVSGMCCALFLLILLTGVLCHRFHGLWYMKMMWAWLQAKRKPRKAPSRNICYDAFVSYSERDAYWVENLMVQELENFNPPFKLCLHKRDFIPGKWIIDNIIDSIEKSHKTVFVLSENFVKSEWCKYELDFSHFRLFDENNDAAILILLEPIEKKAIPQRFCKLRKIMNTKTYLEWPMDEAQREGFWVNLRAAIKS
# Sequence of TLR2/6 (Q9Y2C9 32-796): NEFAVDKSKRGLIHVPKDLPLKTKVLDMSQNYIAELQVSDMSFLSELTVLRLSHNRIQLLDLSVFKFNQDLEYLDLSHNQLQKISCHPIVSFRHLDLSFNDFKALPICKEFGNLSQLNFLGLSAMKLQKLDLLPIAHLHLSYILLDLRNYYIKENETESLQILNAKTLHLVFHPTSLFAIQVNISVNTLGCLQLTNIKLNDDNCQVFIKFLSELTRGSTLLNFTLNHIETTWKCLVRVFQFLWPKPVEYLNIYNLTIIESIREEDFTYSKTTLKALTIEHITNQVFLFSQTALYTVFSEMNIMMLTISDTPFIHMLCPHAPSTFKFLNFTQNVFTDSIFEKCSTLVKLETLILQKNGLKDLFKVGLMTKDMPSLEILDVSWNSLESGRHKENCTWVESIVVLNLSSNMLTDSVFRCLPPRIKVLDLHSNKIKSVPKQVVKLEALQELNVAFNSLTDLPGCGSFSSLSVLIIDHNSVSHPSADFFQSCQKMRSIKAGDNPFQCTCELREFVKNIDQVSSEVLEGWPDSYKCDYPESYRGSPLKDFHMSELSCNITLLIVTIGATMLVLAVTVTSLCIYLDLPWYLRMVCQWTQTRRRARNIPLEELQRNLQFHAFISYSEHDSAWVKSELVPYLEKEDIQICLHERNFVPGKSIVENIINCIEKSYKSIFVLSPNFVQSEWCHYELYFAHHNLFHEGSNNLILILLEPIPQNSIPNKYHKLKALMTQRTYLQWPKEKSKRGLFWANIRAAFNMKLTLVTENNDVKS
# In short: as §1
# TLR7 = molecular target: T2, TLR7 (Mus musculus, UniProt P58681); experiment: Ex vivo PD marker CD69 on B cells vs MHV370 blood exposure in NZB/W F1 mice
# T2 sequence (P58681 27-1050): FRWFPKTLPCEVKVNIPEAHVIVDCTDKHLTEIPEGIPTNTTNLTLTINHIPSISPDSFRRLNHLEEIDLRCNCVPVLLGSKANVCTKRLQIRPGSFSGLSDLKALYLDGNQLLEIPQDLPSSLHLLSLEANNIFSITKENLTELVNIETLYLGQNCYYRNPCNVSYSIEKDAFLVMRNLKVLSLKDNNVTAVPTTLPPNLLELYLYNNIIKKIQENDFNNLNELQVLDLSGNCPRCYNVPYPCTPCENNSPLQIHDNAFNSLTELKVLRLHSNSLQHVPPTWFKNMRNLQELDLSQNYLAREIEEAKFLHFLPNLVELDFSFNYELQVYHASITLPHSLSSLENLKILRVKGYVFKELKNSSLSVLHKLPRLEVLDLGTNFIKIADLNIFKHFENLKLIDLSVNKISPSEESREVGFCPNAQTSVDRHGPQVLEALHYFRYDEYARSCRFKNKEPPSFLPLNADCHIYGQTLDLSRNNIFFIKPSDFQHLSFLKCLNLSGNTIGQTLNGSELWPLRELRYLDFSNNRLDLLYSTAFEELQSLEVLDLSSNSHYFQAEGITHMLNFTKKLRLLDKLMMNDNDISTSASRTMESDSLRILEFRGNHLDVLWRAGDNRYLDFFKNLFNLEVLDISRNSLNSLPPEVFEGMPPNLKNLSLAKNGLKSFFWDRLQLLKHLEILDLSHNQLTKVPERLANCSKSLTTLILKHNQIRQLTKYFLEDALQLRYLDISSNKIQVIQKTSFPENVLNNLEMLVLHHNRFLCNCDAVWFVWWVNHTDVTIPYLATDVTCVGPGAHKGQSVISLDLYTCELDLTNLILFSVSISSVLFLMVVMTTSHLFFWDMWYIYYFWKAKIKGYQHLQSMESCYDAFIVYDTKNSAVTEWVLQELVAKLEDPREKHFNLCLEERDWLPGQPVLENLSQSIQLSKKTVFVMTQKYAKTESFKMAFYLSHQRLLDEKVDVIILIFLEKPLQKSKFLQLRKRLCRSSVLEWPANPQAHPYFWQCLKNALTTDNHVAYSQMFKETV
# In short: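 NZB/W F1 mice were dosed with test compound in food. Anticoagulated whole blood was diluted 1:1 in RPMI1640 and stimulated with 0.07 μg/mL R848 or medium at 37°C, 5% CO2. CD69 MFI on CD19+ B cells was read by flow cytometry. Drug concentration in whole blood was measured by LC-MS/MS.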
structure (smiles),measurement,setting,value
"Cc1cc(N2CCc3c(c(C)nn3CC34CCC(NC(=O)[C@@H]5COCCN5)(CC3)CC4)C2)c2cnn(C)c2n1 [MHV370, (S)-N-(4-((5-(1,6-dimethyl-1H-pyrazolo[3,4-b]pyridin-4-yl)-3-methyl-4,5,6,7-tetrahydro-1H-pyrazolo[4,3-c]pyridin-1-yl)methyl)bicyclo[2.2.2]octan-1-yl)morpholine-3-carboxamide]",IC50,TLR9,1.3 µM
same,expression of a five-panel ISG signature,[1],strongly suppressed
same,interference with TNF receptor-driven activity,[2],did not interfere
same,exposure level in blood,[3]; 0.01% MHV370 in food,55 nM
same,exposure level in blood,[3]; 0.1% MHV370 in food,1424 nM
same,interference with TLR2/6-driven activity,TLR2/6,did not interfere
same,IC50,TLR7,0.035 µM
